From PubChem BioAssay
A selection: hits, their analogues and other compounds. The true share with any hit is near 2.1%.
SR-BI DiI inh: blocks mouse SR-BI lipid uptake from DiI-HDL | Q61009 | ldlA[mSR-BI] CHO cells, DiI-HDL uptake fluorescence, 3 h | inhibition, % at 12.5 µM | 320,000 tested, 0.96% active | AID 488896;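 active means mean replicate inhibition of at least 70% and a set share of replicates each scoring 70 or more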
PKA-R1A activ: PKA-R1A complex activation; P00514+P68181; PKA-R1A dissociation, Cy5-IP20 fluorescence polarization; scaled: DMSO 0%, 113 µM cGMP 100%; activation, % at 11.4 µM; 340,000 tested, 0.083% active;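 active means percent activation above the mean of all tested compounds plus 3 SD, cut at about 19% in these data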;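 further: higher means more PKAc released from R1A so a rise in polarization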
dFosB act: activators of mouse delta FosB homodimer | P13346 | purified delta FosB, TAMRA-CDK5 oligo fluorescence polarization; percent of positive-control signal above neutral wells | activation, % at 25 µM | 340,000 tested, 0.99% active;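 active means mean activation above about 17%, with every replicate also reaching it, limit read from the data, passing the limit was not always enough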
CDK5 inh: inhibitors of human CDK5/p35 kinase. AID 488839. Q00535+Q15078. Recombinant CDK5/p35, ADP-Glo luminescence, 60 min. 330,000 tested, 0.01% active. inhibition, % at 10 µM;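 active means highest replicate inhibition of at least 50% and at least 75% of replicates reaching 50%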
PKA-R2B activ: PKA-R2B complex activation; P22694+P31323; PKA-R2B holoenzyme dissociation, Cy5-IP20 fluorescence polarization; R2B truncated from residue 108, S112A mutant; 0% DMSO only, 100% 113 µM cGMP; activation, % at 11.4 µM; 340,000 tested, 0.079% active;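 active means activation above a cutoff set at the mean over all compounds plus 3 SD, cut at about 18% in these data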;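 further: higher means more holoenzyme dissociation and a rise in polarization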
Target sequence (P31323 whole entry, looked up, other chains not shown, the tested form may be a part): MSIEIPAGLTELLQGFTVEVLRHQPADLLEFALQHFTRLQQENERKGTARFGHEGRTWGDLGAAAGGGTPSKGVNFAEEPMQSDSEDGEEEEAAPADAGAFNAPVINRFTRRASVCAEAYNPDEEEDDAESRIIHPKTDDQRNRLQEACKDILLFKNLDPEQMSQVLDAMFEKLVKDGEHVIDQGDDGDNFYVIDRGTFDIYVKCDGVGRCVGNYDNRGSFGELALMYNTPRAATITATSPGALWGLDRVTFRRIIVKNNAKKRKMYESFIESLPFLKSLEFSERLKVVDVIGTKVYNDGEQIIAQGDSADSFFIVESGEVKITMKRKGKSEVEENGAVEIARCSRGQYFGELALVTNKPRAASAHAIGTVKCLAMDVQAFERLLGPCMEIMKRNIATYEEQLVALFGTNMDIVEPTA
SR-BI DiI-HDL act: enhances SR-BI lipid uptake from DiI-HDL; CHO ldlA[mSR-BI] cells, DiI-HDL uptake fluorescence, 3 h; 100 = double the neutral-control signal; activation, % at 12.5 µM; 320,000 tested, 0.096% active;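 active means mean replicate activation of at least 60% and every replicate at or above 60%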
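Test system: SR-BI-overexpressing, LDLR-lacking CHO cells; Also added: labelled HDL, 10 µg/mL; Measured by: bottom-read cell fluorescence after medium removal, ex 550/em 595 nm; Timing: 3 h uptake period with compound, 37 °C; Buffer or medium: F12, 0.5% BSA, 25 mM HEPES; Doses: single compound concentration, delivered by pin transfer.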
Each line names hits and unclear results; the compound was inactive in the other large screens.

O=C(Nc1sc2c(c1C(=O)NC1CCCCC1)CCC2)c1ccco1	SR-BI DiI inh 74.7
CC(C)(C)[C@H]1COC(=O)CC/C=C\C[C@@H](CC(=O)N(CCO)Cc2ccccc2)C(=O)N1	none
O=C(Nc1ccc(F)cc1)Nc1ccc(N2CCCC2)c(S(=O)(=O)Nc2ccccc2Cl)c1	SR-BI DiI inh 87.0
N#Cc1c(NC(=O)CSC2=NCCS2)sc2c1CCCC2	SR-BI DiI inh 81.9
O=C(N/N=C/c1ccc([N+](=O)[O-])o1)c1cc(-c2cccc(Br)c2)nc2ccccc12	SR-BI DiI inh 105.3
COc1cc(OC)cc(C(=O)NCCCCc2ccccc2)c1	none
Cc1ccccc1C(=O)N1CCN(c2ccc(NC(=O)c3cccc(OC(C)C)c3)cc2)CC1	SR-BI DiI inh 74
CCC(C)NC(=O)CSc1nnc(-c2cc(OC)c(OC)c(OC)c2)c(-c2cc(OC)c(OC)c(OC)c2)n1 (stereo not drawn)	none
O=C(Cn1ncc2c3ccccc3n(Cc3cccc(Cl)c3)c2c1=O)NCc1ccccn1	none
COc1ccc(NC(=O)C(NC(=O)Cc2cccs2)c2ccc(C)cc2)cc1 (stereo not drawn)	SR-BI DiI-HDL act 64.5
CCCCNC(=S)N/N=C/c1cccc(OCC)c1O	none
O=C(Nc1ccc(Cl)c(Cl)c1)Nc1ccc(N2CCCC2)c(S(=O)(=O)Nc2ccccc2Cl)c1	SR-BI DiI inh 86.3
Cc1nn(CC(=O)NCCCN2CC(C)CC(C)C2)c(=O)c2cccn12 (stereo not drawn)	none
COCC(=O)N(C)C[C@@H]1Oc2ncc(Br)cc2C(=O)N([C@@H](C)CO)C[C@H]1C	none (no result: SR-BI DiI inh, dFosB act, CDK5 inh, SR-BI DiI-HDL act)
O=C1CSC(c2ccccc2)N1Cc1ccccc1 (stereo not drawn)	none
OCCCCc1nccc2c1[nH]c1ccccc12	SR-BI DiI-HDL act 538
COc1ccc2sc(-c3ccc(SC)cc3)c(C#CC(C)(C)O)c2c1	none
CN(CC(=O)Nc1ccc(OC(F)(F)F)cc1)C(=O)c1ccccc1SCC(=O)N1CCCC1	none
CCOc1ccccc1NC(=O)C1C2CCC3C(CCC21)C3(Cl)Cl (stereo not drawn)	SR-BI DiI inh 73
Cc1ccc(-c2nn3c(C)nnc3s2)cc1NC(=O)c1ccc(-c2ccc(Cl)cc2Cl)o1	SR-BI DiI inh 79
CN(c1ccccc1)c1nc(N)c([N+](=O)[O-])c(Nc2ccccc2)n1	none
COC(=O)c1[nH]c(=O)c2ccccc2c1OCc1ccccc1	SR-BI DiI-HDL act 200
CN(C)/C=C/C(=O)c1ccc2noc(-c3ccc(F)cc3)c2c1	SR-BI DiI inh 86.5
Cc1cc(C)nc(N/N=C/c2cc(Br)ccc2O)n1	none
COc1ccc(C(=O)NNC(=O)c2ccc3ccccc3c2O)cc1	SR-BI DiI inh 75
COc1ccc(CCN2CC(C(=O)NCCN3CCOC3=O)CCC2=O)cc1 (stereo not drawn)	none
COc1cc(NC(=O)c2cccc(C)c2)ccc1NC(=O)c1cc2ccccc2o1	SR-BI DiI inh 85
O=C(Nc1nc(-c2ccccc2)ns1)c1ccncc1	none
CCOC(=O)C(N=Nc1nn[nH]n1)C(C)=O (stereo not drawn)	none (no result: SR-BI DiI inh, dFosB act, CDK5 inh, SR-BI DiI-HDL act)
C=CS(=O)(=O)N(Cc1ccccc1Br)[C@H](CO)CC(C)C	none
Cc1ccc(-c2nc(C#N)c(NCC3CCCO3)o2)cc1 (stereo not drawn)	none
O=C(Nc1ccc(N2CCCCC2)c(Cl)c1)c1ccc(N2CCOCC2)c([N+](=O)[O-])c1	SR-BI DiI inh 87.5
CC(C)C[C@H]1CNC(=S)N1CC1CCCN1C[C@H](Cc1ccc(O)cc1)N1C[C@H](Cc2ccccc2)N(CC2CCCCCC2)C1=S (stereo partly drawn)	dFosB act inconclusive
CCOC(=O)C1=C(CP(=O)(c2ccccc2)c2ccccc2)NC(=O)NC1c1ccc(OC)cc1 (stereo not drawn)	none
CC(=O)Nc1ccc(S(=O)(=O)Nc2nc3ccccc3nc2Nc2ccc(C(=O)O)c(O)c2)cc1	none
COc1ccc(N2C(=NC(=O)C3CCCO3)SC3CS(=O)(=O)CC32)cc1 (stereo not drawn)	none
COc1ccc(COC[B-](F)(F)F)cc1	none (no result: SR-BI DiI inh, dFosB act, CDK5 inh, SR-BI DiI-HDL act)
COc1cc2c(cc1NC(=O)C(C)Sc1ccc(C)cc1)oc1ccccc12 (stereo not drawn)	SR-BI DiI inh 79
Oc1c(Cl)cc(Cl)cc1/C=N/Nc1ncc(Br)cn1	SR-BI DiI inh 130
COC(=O)c1[nH]c2cc(OC)c(OC)cc2c1/C=N/Nc1ccccc1	SR-BI DiI inh 121
CN1C(=CC=C2C=C(I)C(=O)C(I)=C2)C(C)(C)c2ccccc21	dFosB act 175
CCOC(=O)N1CCN(S(=O)(=O)c2ccc(OC)c(C(=O)N3CCCCC3)c2)CC1	none
O=C(NCCc1c[nH]c2ccccc12)C(=O)NCC1OCCN1S(=O)(=O)c1ccccc1 (stereo not drawn)	none
Cc1n[nH]c(C)c1S(=O)(=O)N(CC(=O)N1CCc2ccccc21)c1ccc(C(C)C)cc1	dFosB act 50
Cc1ccc(OCCNC(=O)c2cc(C(=O)NCCOc3ccc(C)cc3)cc([N+](=O)[O-])c2)cc1	SR-BI DiI inh 71.5
CCN1C(=O)C(=Cc2cccc(OC)c2Oc2ccc([N+](=O)[O-])cc2[N+](=O)[O-])SC1=S	SR-BI DiI inh 75
C/C=C1\COC(C(=O)NCc2ccccc2)(C(F)(F)F)C=C1C=C(C)C (stereo not drawn)	none
COc1cccc(NC(=O)N2CCN(c3cccc(C)c3C)CC2)c1	SR-BI DiI inh 71.1
Fc1ccc(-c2ccc3c(c2)C2CC3CCN2Cc2ccc3c(c2)OCO3)cc1 (stereo not drawn)	none
CN(C)S(=O)(=O)c1ccc2c(c1)nc(CCC(=O)NCCc1ccc(Cl)cc1)n2C	none
CCCCCC(=C/c1ccccc1)/C=N/Nc1ccc(S(=O)(=O)N2CCOCC2)cc1[N+](=O)[O-]	none
C/C(=N\NC(N)=S)C1(C)CCCCC1	SR-BI DiI inh 77.9
COc1ccc(C(=O)NC2CCN(C(=O)NCc3ccccc3)CC2)cc1	none
CC/C(=N\Nc1ccc([N+](=O)[O-])cc1[N+](=O)[O-])c1ccc(O)cc1	SR-BI DiI inh 76
CC(C)Oc1ccc(S(=O)(=O)N2CCOCC2)cc1NC(=O)CC1OC(=O)c2ccccc21 (stereo not drawn)	none
Cc1nc2ccc(C(=O)Nc3cccc([N+](=O)[O-])c3)cc2s1	SR-BI DiI inh 74
O=C(N/N=C\c1cc(Cl)ccc1O)c1ccc(S(=O)(=O)N2CCCCC2)cc1	SR-BI DiI inh 135
Cc1cc(C)c(S(=O)(=O)N2CCOC2CNC(=O)C(=O)NCCc2c[nH]c3ccccc23)c(C)c1 (stereo not drawn)	SR-BI DiI-HDL act 196
O=C(/C=C/c1ccccc1)c1ccc(NC2=NCCCS2)cc1	none
C(C#CCCCCCCCCC[n+]1ccccc1)#CCCCCCCCCC[n+]1ccccc1	dFosB act 49
CC(Nc1nc(-c2cccc(Br)c2)cs1)c1nc2cc(Cl)c(N3CCCCC3)cc2n1CCOCCO (stereo not drawn)	SR-BI DiI inh 75
O=C(Cc1cccc2ccccc12)N/N=C/c1ccc(F)cc1	none
Cc1ccc(NC(=O)c2ccc(C)cc2)cc1	none
O=C(NNC(=O)c1cc(Cl)ccc1O)c1cccs1	SR-BI DiI inh 89.4
CCCCN1C(=O)C(CC(=O)NC2CCCC2)CC(C(=O)N2CCOCC2)=C1C (stereo not drawn)	none (no result: SR-BI DiI inh, dFosB act, CDK5 inh, SR-BI DiI-HDL act)
CCN(CC)CCCNc1nc2ccccc2c2[nH]c3ccc(OC)cc3c12	dFosB act 78
c1ccc(-c2nnc(-c3ccccc3)c(-c3c[nH]c4ccccc34)n2)cc1	SR-BI DiI inh 76.4
